The results in this text go back to ChEMBL document CHEMBL1122895, “Aldose reductase inhibitors: a potential new class of agents for the pharmacological control of certain diabetic complications” (J Med Chem, 1985).

pIC50: −log10 of the molar value.

Experiment [1] has as its target T1, Aldo-keto reductase family 1 member B1 (Homo sapiens, UniProt P15121). Kind of experiment: Inhibitory activity against human placental aldose reductase in Orange A column at day 8.
In experiment [2] the target is T1, Aldo-keto reductase family 1 member B1. Description: Inhibitory activity against human placental aldose reductase in Sepharose 4B column at day 7.
For experiment [3] the target is unchanged. Kind of experiment: Inhibitory activity against human placental aldose reductase in Sepharose 4B column at day 1. Summed up: (§1)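 Human placental aldose reductase was purified at 4 °C. Enzyme activity was read photometrically at 340 nm, with 10 mM DL-glyceraldehyde as substrate. IC50 values came from simple linear regressions of Marquardt-Levenberg iterative curve fitting.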

For experiment [4] the target is unchanged. Kind of experiment: Inhibitory activity against human placental aldose reductase in Orange A column at day 2. Summed up: as §1
The target is the same in experiment [5]. Kind of experiment: Inhibitory activity against human placental aldose reductase in 30 -70% (NH4)2SO4.
Experiment [6] addresses Aldo-keto reductase family 1 member B1 (Rattus norvegicus, UniProt P07943). Description: Inhibitory activity against rat lens aldose reductase (RLAR).
Experiment [7] has as its target T1, Aldo-keto reductase family 1 member B1. Kind of experiment: Inhibitory activity against human placental aldose reductase (HPAR). In outline:
as §1

Experiment [8] has the same target. Description: Inhibitory activity against human placental aldose reductase in Sepharose 4B column at time 1.
Experiment [9] shares this target. Description: (§2) Inhibitory activity against human placental aldose reductase in Orange A column at time 2.
The target is the same in experiment [10]. Kind of experiment: Inhibitory activity against human placental aldose reductase (HPAR). In outline: as §1
For experiment [11] the target is unchanged. The experiment is described as §2. Summed up:
as §1
This is another data set of the same source.

As for `O=C(O)c1ccc2nc3cc(O)ccc3c(=O)n2c1`, the pIC50 was 5.14 in [1]; 5.14 in [2]; 5.30 in experiment [3]; 4.72 in experiment [4]; 5.35 in experiment [5].
Take `O=C(O)C1=CC(=O)C2C=CC(O)=CC2O1` (stereo not drawn): the negative logarithm of the IC50 (pIC50) in [1] was 5.51; in [2] it was 5.41; in experiment [3] it was 5.33; in experiment [4] it was 5.23; in experiment [5] it was 5.74.
Take `O=C(OCc1ccccc1)c1cc(=O)c2ccc(O)cc2o1`: the negative logarithm of the IC50 (pIC50) is 5.60 in [6] and 5.49 in experiment [7].
As to `CC1OC(O)C(O)C(O)C1Oc1c(-c2ccc(O)c(O)c2)oc2cc(O)cc(O)c2c1=O` (stereo not drawn), the negative logarithm of the IC50 (pIC50) in experiment [1] is 5.05; in experiment [2], 4.80; in experiment [8], 4.85; in experiment [9], 4.80; in experiment [5], 5.15.
As for `O=C(O)c1cc(=O)c2ccc(O)cc2o1`, the pIC50 was 5.74 in experiment [10] and 5.66 in experiment [6].
For the compound `CCOC(=O)C(=O)Nc1cc([N+](=O)[O-])cc(C(=O)O)c1O`, the pIC50 in experiment [1] was 5.40; in experiment [2], 5.08; in experiment [3], 5.35; in experiment [4], 5.49; in [5], 5.14.
`CC(C)OC(=O)c1cc(=O)c2ccc(O)cc2o1`: the negative logarithm of the IC50 (pIC50) in [6] was 5.51; in [7] it was 5.37.
For the compound `O=C(O)CN1C(=O)c2cccc3cccc(c23)C1=O` [ALRESTATIN], the negative-log IC50 (pIC50) in experiment [1] is 4.10; in [2] it was 4.47; in experiment [8] it was 4.66; in experiment [5], 5.19; in experiment [11], 3.85.
With `O=c1c(Cl)c(-c2nn[nH]n2)oc2ccccc12`, the negative-log IC50 (pIC50) in [1] was 3.70; in [2], 4.41; in experiment [3], 4.42; in experiment [4] it was 3.55; in experiment [5], 5.39.
As for `CCOC(=O)c1cc(=O)c2ccc(O)cc2o1`, the pIC50 in experiment [6] is 5.64; in experiment [7] it was 5.30.
